Test results published in the RNAGym collection of RNA variant scans (doi:10.1126/science.aae0568).
This sample holds only a part of the variants without activity.

B1: tRNA (parent)
chain: GUUCCGUUGGCGUAAUGGUAACGCGUCUCCCUCCUAAGGAGAAGACUGCGGGUUCGAGUCCCGUACGGAACG

Variants of: B1
Test: yeast fitness relative to wild type (ratio to wild type); higher = fitter; tRNA-Arg(CCU), competitive growth, 37 C, YPD
Outline: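 The tRNA-Arg(CCU) gene variants were made by chemical synthesis with a 3% per-site mutation rate at 69 sites and inserted at the native genomic locus of Saccharomyces cerevisiae. After pooling, the strains were competed in YPD at 37°C for 24 hours in six parallel replicates. Gene amplicons from the start population and each end population were read by 100-nucleotide paired-end sequencing, and Darwinian fitness relative to wild type was taken from genotype frequency changes. Genotypes needed ≥ 100 starting reads, and estimates < 0.5 were set to 0.5.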

Variant	yeast fitness
GUACCGUUGGCGUAAUGGUAACGCGUCUCGCUCCUAAGGAGAAGACUGCGGGUUUGAGUCCCGUACGGAUCG	≤ 0.5
GUUCCGUUGGCGUAAUGGUAACGCGUCUCCCUCGUAAGGAGAAGACUCCGGGUUCGAGUCCCGUACGGAACG	0.519
GUUCCGUUGGCGUAAUGGUAACGCGUCUCCCUCCUAAGGAAAAGACUGCGGGUUCGAGUCCUGUACGGUACG	0.619
GUUCCGUUGGCGUAAUGGUAACGCGUCUGCCUCCUAAGGAGAAGACUGUGGGUUCGAGUCCCGUCCGGAACG	≤ 0.5
GUUCCGUUGGCGUAAUGGUAACGGGUCUCCCUCCUAGGGAGAAGACUGCGGGUUUGAGUCCCGUACGGAACG	≤ 0.5
GUUCUGUUGGCGUAAUGGUAACGCGUCUCCCUCAUAACGAGAAGACUGCGGGUUCGAGUCCCGUACGGAACG	≤ 0.5
GUUCCGUUGGAGUAAUGGUAAAGCGUCUCCCUCCUAAGGAGAAGACUGCGGGUUCGAGUCCCGUACGGAACG	0.626
GUUCCGUUGGCGUAAUGGUAACGCGUCUCCCUCCGAAGGAGAGGACUGCGGGUUCGAGUCCCGUACGGAACG	0.725
GUUCCGUUGGCGUAAUGGUAACGCGUCUCCCUCCUAAGGAGAAGACUGAGGGUUCGAGUCCUGUACGGAACG	0.717
GUUCCGUUGGCGUAAUGGUUACGCGUCUCCCUCCUAAGGAGAAGACUGCGGGUUCGAGUCCCGUACGGACCG	0.977
GUUCCGUUGGCGUAAUGGUAACGGGUCUCCCUCCUAAGGAGAAGACUGCGGGUUCGAGUCCCGUAAGGAACG	0.576
GUUCAGUUGGCGUAAUGGUAACGCGUCUGCCUCCUAAGGAGAAGACUGCGGGUUCCAGACCCGUACGGAACG	0.717
GUUCGGUUGGCGUAAUCGUAACGCAUCUCCCUCCUAAGGAGAAGACUGCGGGUUCGAGUCCCGUACGGAGCG	≤ 0.5
GUUCCGUAGGCGUAAUGGUAACGCCUCUCCCUCCUACGGAGAAGACUGCGGGUUCGAGUCCCGUACGGAACG	≤ 0.5
GUUCAGUUGGCGUAAUGGUAACGCGUCUCCCUCCUAAGGAGAAGACUGCGGGUACGAGUCCCGUACGGAACG	0.699
GUUCCAUUGGCGUAAUGGUAACGCGUCUCCCUCGUAGGGAGAAGACUGCGGGUUCGAGUCCCGUACUGAACG	≤ 0.5
GUUCCGUUGCCAUAGUGGUAACGCGUCUCCCUCCUAAGGAGAAGACUGCGGGUUCGAGUCCCAUACGGAACG	0.643
GUUCCGAUGGCGUAAUGGUAGCGCGUCUCGCUCCUGAGGAGAAGAGUGCGGGUCCGUGUCCCGUACGGAACG	≤ 0.5
GUUCCGUUGCCGUAAUGGUAAGGCGUCUGCCUCCUAAGGAGAAGAUUGCGGGUUCGAGUCCCGUCCGGAACG	≤ 0.5

Variant	yeast fitness
GUUCCGUUGGAGUAAUGGUAACGCGUCUCCCUCAUAAGGGGAACACUGCGGGUUCGAGUCCCGUACGGAUCG	≤ 0.5
GUUUCGUUGGCCUAAUGGUAACGCGUCUCCCUCCUAAGGAGAAGACUGAGGGUUCGAGUCCCGCACGGAACG	≤ 0.5
GUUCCCUUGGCGUAAUGGUAAAGCGUCUCCCUCCUAAGGAAAACACUGCGGGUUCGAGUCCCGUACGGAACG	≤ 0.5
GUUCCGUUGGCGUAAUGGUAACGCGUCUCCCUCCUAAGGCGAAGACUGCGGGUUCGCGUCACGUACGGAACG	≤ 0.5
GUUCCGUUGGCGUAAUGGUAACGCGUCUCCCUCCUAACGAGGGGACUGCGGGUUCGAGUCCCGUACGGAACG	≤ 0.5
GUUACGUUGGCGUCAUGGUAACGCGCCUCCCUCCUGAGGAGAAGACUGCGGGUUCGAGUCCCGUUCGGAACG	≤ 0.5
GUUCCGUUGGCAUAAUGGUAACGCGUCUCCCUCCUAAGGAGAUGCCUGCCGGUUCGAGUUCCGUACGGAACG	≤ 0.5
GUUCCGUUGGCGUAAUGGUAACGCGUCAGCUUCCUAAGGAGAAGACUGCGGGUUCGAGUCCCGUACGAAACG	0.547
GUUCCGUUGGCGUAAUGGUAAAGCGUCUCCCUCCUAAGGAGAUGACUGCGGGUUCGAGUACCGUGCGGAACG	0.683
GUUCCGUUGGCGUAAUGGUAAUGCGUCUCCCUGCUAAGGAGAAGACUGCGGGUUCGAGUCCCGUACGGAACG	0.551
GUUCCGUUGGCGUAAUGGUAACGCGUCUCACUCCUAAGGGGAAGACUGCGGGUUCGAGGCCCGUACGGACCG	≤ 0.5
GUUCCGUUGGCGUAAUGGUAACGCGUCUCCCUCCUAAGGAGAAGACUGCGGGUUCGAGAGCCGUACGGAACG	0.655
GUUCCGUUGGCGUAAUGGUAACGCGUCUCUCUCCUAAGGAGAAGACUGCGGGUUCGAGUCCCGUACGGAACG	1.01
GUUCCGUUGGCGUAAUGGUAACGCGUCUCCCUCCUAAGGAGAAGACUACGGGUUCGUGUCCCGUACGGAACG	0.649
GAUCCGUUGGCGUAAUGGUAACGCGUCUCCCUCCUAAGGAGAAGACUGUGGGUUCGAGUCCCGUACGGAACG	0.981
GUUCCGUUGGUGUAAUGGUAACGCGUCUCCCUCCUAAGGAGCAGACUGCGGGUUCGAGUCCCGUACGGUACG	0.773
GUUCCGUUGGCGUAAUGGUAACGCGUCUCCUCCAUAAGGAGAAGACUGCGGGUUUGAGUCCCGUACGGAACG	≤ 0.5
GUUCAGUUGGCGUAAUGGUAACGCGUCUCCCUCCUAAGGAGAAGAGUGCGGGUUCGAGUCCCGUACGGAACG	0.719
